Several values for one entry are separate records, joined by “and”; a condition that tells them apart may be missing. Equal values may be shown once. Read-outs that look alike come from different tables or passages of the source.
Columns and labels:
[1] = system: MDA-MB-231 breast cancer cells; assay: MTT assay on MDA-MB-231 cells; type: cell-based; conditions: Homo sapiens
Procedure, shortened: (§1)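 Cells kept in DMEM with 10% (v/v) FBS and 1% (v/v) streptomycin/penicillin at 37 °C and 5% CO2. About 10^4 cells/ml were seeded and grown for 24 h. Test compounds in DMSO were added at 6.25, 12.5, 25, 50 and 100 µg/ml for 24 and 48 h. Medium was replaced with 5 mg/mL MTT for 3–4 h. Formazan was dissolved in acidified isopropanol and read at 630 nm. Viability is expressed as % of untreated cells.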

[2] = MTT assay on oral epithelial normal cells; type: cell-based
Procedure, shortened: as §1

KSP ATPase [3] = target: T1, KSP ATPase (Homo sapiens, UniProt P52732); assay: Microtubule-activated KSP ATPase end-point assay; type: biochemical; conditions: read-out: KSP ATPase inhibition [%]
T1 sequence (P52732 1-1056): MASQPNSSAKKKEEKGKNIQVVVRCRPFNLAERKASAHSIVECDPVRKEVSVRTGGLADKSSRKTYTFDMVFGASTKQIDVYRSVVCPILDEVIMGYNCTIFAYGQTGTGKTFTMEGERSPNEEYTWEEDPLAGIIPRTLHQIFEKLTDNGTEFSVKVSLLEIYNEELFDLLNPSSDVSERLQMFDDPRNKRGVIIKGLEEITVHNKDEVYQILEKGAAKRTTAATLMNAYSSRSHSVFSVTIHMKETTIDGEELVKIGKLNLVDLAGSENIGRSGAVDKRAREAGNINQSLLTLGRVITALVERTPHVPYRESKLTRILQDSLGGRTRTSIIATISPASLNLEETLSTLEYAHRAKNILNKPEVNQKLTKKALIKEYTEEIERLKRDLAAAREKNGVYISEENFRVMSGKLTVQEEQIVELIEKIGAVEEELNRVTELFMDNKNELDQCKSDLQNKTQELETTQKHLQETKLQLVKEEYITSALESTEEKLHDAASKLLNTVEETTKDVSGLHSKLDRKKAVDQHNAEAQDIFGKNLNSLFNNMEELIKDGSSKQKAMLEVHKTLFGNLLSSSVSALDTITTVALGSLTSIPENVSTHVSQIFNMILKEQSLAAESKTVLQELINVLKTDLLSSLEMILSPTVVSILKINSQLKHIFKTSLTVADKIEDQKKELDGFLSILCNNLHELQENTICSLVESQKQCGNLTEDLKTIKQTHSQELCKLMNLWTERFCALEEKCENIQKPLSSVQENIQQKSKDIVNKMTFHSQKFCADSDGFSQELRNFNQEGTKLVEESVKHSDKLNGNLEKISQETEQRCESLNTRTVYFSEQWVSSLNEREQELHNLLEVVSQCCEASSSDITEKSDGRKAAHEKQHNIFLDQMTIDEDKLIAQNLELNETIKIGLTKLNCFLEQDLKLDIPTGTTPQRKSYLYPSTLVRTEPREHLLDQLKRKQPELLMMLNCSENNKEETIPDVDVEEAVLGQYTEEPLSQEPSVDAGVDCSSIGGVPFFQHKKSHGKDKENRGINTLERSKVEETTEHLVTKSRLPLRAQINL

MDA-MB-231 cells [4] = assay: Annexin V-FITC/PI flow cytometry; type: cell-based; conditions: MDA-MB-231, Annexin V-FITC & PI, post-treatment
Procedure, shortened: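 MDA-MB-231 cells were kept in DMEM with 10% FBS and 1% streptomycin/penicillin at 37 °C under 5% CO2. Cells were treated with the test compound for 48 h, with doxorubicin as the standard and untreated cells for comparison. Cells were then harvested, rinsed, suspended in PBS, stained with Annexin V-FITC/PI and held 20 min in the dark before flow cytometry. Early apoptosis was Annexin V+/PI−; late apoptosis was Annexin V+/PI+.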

MDA-MB-231 cells [5] = assay: qRT-PCR relative gene expression of P53, BAX and BCL-2; type: cell-based; conditions: MDA-MB-231, 48 h
Procedure, shortened: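 RNA was extracted from cells after 48 h of treatment with test compound, and its purity was checked by nanodrop. P53, BAX and BCL-2 expression was normalised to β-actin as the housekeeping gene. Treated and untreated cells were compared by ANOVA.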

KSP ATPase [6] = target: T1, KSP ATPase; assay: Microtubule-activated KSP ATPase kinetic assay; type: biochemical
PI3Kδ = PI3Kδ (Homo sapiens, UniProt O00329); assay: PI3Kδ inhibition assay; type: biochemical
Chain of PI3Kδ (O00329 whole entry): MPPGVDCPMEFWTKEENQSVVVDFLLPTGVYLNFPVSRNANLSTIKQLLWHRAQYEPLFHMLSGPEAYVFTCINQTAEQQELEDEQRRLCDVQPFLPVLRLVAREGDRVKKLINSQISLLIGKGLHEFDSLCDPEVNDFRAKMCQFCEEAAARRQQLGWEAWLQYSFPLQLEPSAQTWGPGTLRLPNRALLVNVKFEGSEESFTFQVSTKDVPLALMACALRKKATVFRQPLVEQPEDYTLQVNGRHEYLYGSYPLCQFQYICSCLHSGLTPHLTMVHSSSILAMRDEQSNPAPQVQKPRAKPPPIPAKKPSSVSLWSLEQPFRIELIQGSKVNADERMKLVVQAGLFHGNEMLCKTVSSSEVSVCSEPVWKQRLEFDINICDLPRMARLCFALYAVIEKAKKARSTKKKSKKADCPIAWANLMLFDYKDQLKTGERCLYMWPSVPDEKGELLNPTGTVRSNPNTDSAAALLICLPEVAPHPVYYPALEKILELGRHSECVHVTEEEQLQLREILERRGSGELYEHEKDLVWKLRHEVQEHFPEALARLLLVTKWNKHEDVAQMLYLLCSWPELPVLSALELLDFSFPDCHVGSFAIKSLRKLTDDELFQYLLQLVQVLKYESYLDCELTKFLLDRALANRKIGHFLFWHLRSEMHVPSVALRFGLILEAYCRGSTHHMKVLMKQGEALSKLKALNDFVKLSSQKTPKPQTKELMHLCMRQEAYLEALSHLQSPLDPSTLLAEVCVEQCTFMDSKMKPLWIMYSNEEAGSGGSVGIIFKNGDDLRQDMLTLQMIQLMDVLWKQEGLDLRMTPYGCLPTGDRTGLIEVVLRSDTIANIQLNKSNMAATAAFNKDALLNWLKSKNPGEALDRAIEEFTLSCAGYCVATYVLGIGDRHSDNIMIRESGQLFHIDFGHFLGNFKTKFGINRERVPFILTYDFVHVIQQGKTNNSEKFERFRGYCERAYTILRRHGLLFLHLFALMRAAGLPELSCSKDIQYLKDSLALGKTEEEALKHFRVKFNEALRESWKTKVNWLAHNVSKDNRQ
Chain of PI3Kδ (P27986 whole entry partner): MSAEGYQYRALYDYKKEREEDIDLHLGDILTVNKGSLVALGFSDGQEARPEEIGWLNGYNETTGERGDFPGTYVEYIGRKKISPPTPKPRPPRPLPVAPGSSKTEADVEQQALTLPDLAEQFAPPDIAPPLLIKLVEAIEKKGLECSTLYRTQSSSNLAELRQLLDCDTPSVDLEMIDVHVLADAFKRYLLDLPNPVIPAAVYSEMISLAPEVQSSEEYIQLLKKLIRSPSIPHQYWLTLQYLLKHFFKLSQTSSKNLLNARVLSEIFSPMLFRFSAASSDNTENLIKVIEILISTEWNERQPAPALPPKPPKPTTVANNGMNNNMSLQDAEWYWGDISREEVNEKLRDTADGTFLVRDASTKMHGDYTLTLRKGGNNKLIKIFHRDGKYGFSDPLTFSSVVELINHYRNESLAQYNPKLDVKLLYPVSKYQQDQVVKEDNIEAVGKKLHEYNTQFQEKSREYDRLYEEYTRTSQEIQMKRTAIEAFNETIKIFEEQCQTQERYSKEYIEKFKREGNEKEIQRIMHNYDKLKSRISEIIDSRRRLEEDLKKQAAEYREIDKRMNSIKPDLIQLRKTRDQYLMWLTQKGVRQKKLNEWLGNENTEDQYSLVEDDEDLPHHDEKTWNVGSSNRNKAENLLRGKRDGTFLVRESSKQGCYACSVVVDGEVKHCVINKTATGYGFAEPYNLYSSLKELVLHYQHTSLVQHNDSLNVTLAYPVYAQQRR

MDA-MB-231 cells [7] = assay: Morphological study by inverted microscope; type: cell-based; conditions: 48 h
Procedure, shortened: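 MDA-MB-231 cells were grown in DMEM with 10% FBS and 1% streptomycin/penicillin at 37 °C, 5% CO2. They were treated with varying concentrations of test compound for 48 h and examined by inverted light microscopy. Phenotypic changes were scored as cell shrinkage, apoptotic body formation and membrane blebbing.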

MDA-MB-231 cells [8] = assay: DNA fragmentation by gel electrophoresis; type: cell-based; conditions: post-treatment
Procedure, shortened: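 MDA-MB-231 cells kept in DMEM with 10% FBS and 1% streptomycin/penicillin at 37 °C, 5% CO2. Genomic DNA was extracted with a commercial kit from cells before and after test compound treatment, and its quality was checked by nanodrop. DNA plus 1X loading dye was run on agarose gel, viewed under a UV transilluminator and imaged on a gel documentation system. Doxorubicin served as reference.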

[9] = MDA-MB-231, 24 h, read-out: IC50 after 24 h (µM)
[10] = MDA-MB-231, 24 h, read-out: IC50 after 24 h in µg/mL
[11] = MDA-MB-231, 48 h, read-out: IC50 after 48 h (µM)
[12] = MDA-MB-231, 48 h, read-out: IC50 after 48 h in µg/mL

SMILES | IC50 [1, 9] [µM] | IC50 [1, 10] [µg/mL] | IC50 [1, 11] [µM] | IC50 [1, 12] [µg/mL] | IC50 at 48 h [2] | inhibition at 2 µM (KSP ATPase [3]) [%] | Number of cells in the early and late apoptosis versus untreated cells (MDA-MB-231 cells [4]) | Relative gene expression of BAX (MDA-MB-231 cells [5]) | Relative gene expression of BCL-2 (MDA-MB-231 cells [5]) | Relative gene expression of P53 (MDA-MB-231 cells [5]) | IC50 (KSP ATPase [6]) [µM] | IC50 (PI3Kδ) [µM] | Morphological changes of treated cells (MDA-MB-231 cells [7]) | DNA fragmentation (MDA-MB-231 cells [8])
O=c1c2cc(Cl)ccc2nc(S)n1-c1ccc(F)cc1 [Compound 1, 6-Chloro-3-(4-fluorophenyl)-2-mercaptoquinazolin-4(3H)-one] | 44.3 | 13.6 ± 0.12 | 23.6 | 7.23 ± 0.15 | 80 µg/mL and 261 µM |  |  |  |  |  |  |  |  | 
CCSc1nc2ccc(Cl)cc2c(=O)n1-c1ccc(F)cc1 [Compound 3a, 6-Chloro-2-(ethylthio)-3-(4-fluorophenyl)quinazolin-4(3H)-one] | 28.5 | 9.54 ± 0.11 | 14.5 | 4.86 ± 0.18 | 98.3 µg/mL and 294 µM | 88.3 ± 3.86 | significant increase | significant overexpression | downregulation | significant overexpression | 0.0887 ± 0.00316 | 0.0382 ± 0.00215 | cell shrinkage, apoptotic bodies formation, and membrane blebbing | internucleosomal fragmentation was noticed
CC(C)=CCSc1nc2ccc(Cl)cc2c(=O)n1-c1ccc(F)cc1 [Compound 3b, 6-Chloro-3-(4-fluorophenyl)-2-((3-methylbut-2-en-1-yl)thio)quinazolin-4(3H)-one] | 47.5 | 17.8 ± 0.12 | 16.3 | 6.1 ± 0.1 | 98 µg/mL and 261 µM | 89.6 ± 3.42 | significant increase | significant overexpression | downregulation | significant overexpression | 0.0858 | 0.0323 ± 0.00218 | cell shrinkage, apoptotic bodies formation, and membrane blebbing | internucleosomal fragmentation was noticed
CCOC(=O)CSc1nc2ccc(Cl)cc2c(=O)n1-c1ccc(F)cc1 [Compound 3c, Ethyl 2-((6-chloro-3-(4-fluorophenyl)-4-oxo-3,4-dihydroquinazolin-2-yl)thio)acetate] | 56 | 22 ± 0.13 | 17.8 | 7.01 ± 0.12 | 58.3 µg/mL and 148 µM |  |  |  |  |  |  |  |  | 
O=c1c2cc(Cl)ccc2nc(SCc2ccc(Cl)cc2)n1-c1ccc(F)cc1 [Compound 3d, 6-Chloro-2-((4-chlorobenzyl)thio)-3-(4-fluorophenyl)quinazolin-4(3H)-one] | 21 | 9.05 ± 0.1 | 15.3 | 6.59 ± 0.09 | 65.4 µg/mL and 152 µM |  |  |  |  |  |  |  |  | 
O=c1c2cc(Cl)ccc2nc(SCc2ccc(C(F)(F)F)cc2)n1-c1ccc(F)cc1 [Compound 3f, 6-Chloro-3-(4-fluorophenyl)-2-((4-(trifluoromethyl)benzyl)thio)quinazolin-4(3H)-one] | 58.9 | 27.39 ± 0.1 | 37 | 17.19 ± 0.12 | 67.8 µg/mL and 146 µM |  |  |  |  |  |  |  |  | 
O=c1c2cc(Cl)ccc2nc(SCc2cc(C(F)(F)F)cc(C(F)(F)F)c2)n1-c1ccc(F)cc1 [Compound 3g, 2-((3,5-Bis(trifluoromethyl)benzyl)thio)-6-chloro-3-(4-fluorophenyl)quinazolin-4(3H)-one] | 50.5 | 26.92 ± 0.09 | 38.1 | 20.3 ± 0.23 | 70.4 µg/mL and 132 µM | 90.5 ± 2.16 |  |  |  |  | 0.0774 | 0.0578 ± 0.00275 |  | 
O=c1c2cc(Cl)ccc2nc(SCc2ccc(Br)cc2F)n1-c1ccc(F)cc1 [Compound 3h, 2-((4-Bromo-2-fluorobenzyl)thio)-6-chloro-3-(4-fluorophenyl)quinazolin-4(3H)-one] | 30.2 | 14.89 ± 0.11 | 16.5 | 8.14 ± 0.13 | 51.4 µg/mL and 104 µM | 92.6 ± 2.35 |  |  |  |  | 0.0735 | 0.0538 ± 0.0031 |  | 
N#Cc1ccc(CSc2nc3ccc(Cl)cc3c(=O)n2-c2ccc(F)cc2)cc1 [Compound 3i, 4-(((6-Chloro-3-(4-fluorophenyl)-4-oxo-3,4-dihydroquinazolin-2-yl)thio)methyl)benzonitrile] | 95.6 | 40.33 ± 0.11 | 62.8 | 26.49 ± 0.13 | 86.5 µg/mL and 205 µM |  |  |  |  |  |  |  |  | 
O=c1c2cc(Cl)ccc2nc(SCc2ccc([N+](=O)[O-])cc2)n1-c1ccc(F)cc1 [Compound 3j, 6-Chloro-3-(4-fluorophenyl)-2-((4-nitrobenzyl)thio)quinazolin-4(3H)-one] | 50.9 | 22.48 ± 0.12 | 31.6 | 13.96 ± 0.12 | 78.3 µg/mL and 177 µM |  |  |  |  |  |  |  |  | 
O=C1c2ccccc2C(=O)N1CSc1nc2ccc(Cl)cc2c(=O)n1-c1ccc(F)cc1 [Compound 3k, 2-(((6-Chloro-3-(4-fluorophenyl)-4-oxo-3,4-dihydroquinazolin-2-yl)thio)methyl)isoindoline-1,3-dione] | 38 | 17.71 ± 0.14 | 18.4 | 8.57 ± 0.1 | 80.5 µg/mL and 173 µM |  |  |  |  |  |  |  |  | 
O=C(CSc1nc2ccc(Cl)cc2c(=O)n1-c1ccc(F)cc1)Nc1cccc2ccccc12 [Compound 3l, 2-((6-Chloro-3-(4-fluorophenyl)-4-oxo-3,4-dihydroquinazolin-2-yl)thio)-N-(naphthalen-1-yl)acetamide] | 26.9 | 13.18 ± 0.13 | 14.2 | 6.98 ± 0.12 | 79 µg/mL and 161 µM |  |  |  |  |  |  |  |  | 
COc1cccc2c1C(=O)c1c(O)c3c(c(O)c1C2=O)C[C@@](O)(C(=O)CO)C[C@@H]3O[C@H]1C[C@H](N)[C@H](O)[C@H](C)O1 [Doxorubicin, reference compound] |  |  | 1.41 | 0.77 ± 0.14 | 40.5 µg/mL and 74.5 µM |  |  |  |  |  |  |  |  | 
Cc1ccc(C(=O)N(CCCN)[C@@H](c2nc3cc(Cl)ccc3c(=O)n2Cc2ccccc2)C(C)C)cc1 [Ispinesib, reference compound] |  |  |  |  |  | 95.5 ± 2.24 |  |  |  |  |  |  |  | 

— paper PMC10864842 (Saudi Pharmaceutical Journal : SPJ, 2024)
